Measurements from different studies.
Protocols differ between the studies behind these lines. pIC50: −log10 of the molar value.
PSMB8: Proteasome subunit beta type-8 (PSMB8, Homo sapiens, UniProt P28062)
DHODH: Dihydroorotate dehydrogenase (quinone), mitochondrial (DHODH, Homo sapiens, UniProt Q02127)
TYMS: Thymidylate synthase (TYMS, Homo sapiens, UniProt P04818)

Compound	target	assay	conditions	pIC50
COc1ccc(S(=O)(=O)ON=C2C=C(C)C(=O)C(C)=C2)cc1	Histone acetyltransferase KAT7 (KAT7, Homo sapiens, UniProt O95251)	enzyme activity, inhibitor, radiometric	–	< 4.00
CCOc1ccc2c(-c3cc(C)nc(Nc4cc(OC)cc(C(F)(F)F)c4)n3)cnn2n1	Dual specificity tyrosine-phosphorylation-regulated kinase 3 (DYRK3, Homo sapiens, UniProt O43781)	enzyme activity, inhibitor	–	< 5.00
C[C@@H]1O[C@H](CNS(=O)(=O)c2ccc(C#CC3CC3)s2)[C@@H](O)[C@H](O)[C@@H]1O	Fucose-binding lectin PA-IIL (lecB, Pseudomonas aeruginosa, UniProt Q9HYN5)	enzyme activity, inhibitor	–	5.60
COc1ccc(C[C@H](NC(=O)[C@H](C)NC(=O)CN2CCOCC2)C(=O)N[C@H](C(=O)[C@@]2(C)CO2)C2CCCCC2)cc1	PSMB8	enzyme activity, inhibitor	lysate	< 5.00
Cc1cc(Nc2cc3ncccc3c(N[C@@H]3C[C@H]4CC[C@@H](C3)N4CCC#N)n2)n[nH]1	Platelet-derived growth factor receptor beta (PDGFRB, Homo sapiens, UniProt P09619)	target engagement in cells, inhibitor, BRET	–	< 5.00
COC[C@@H](C)NC1CCC(Nc2cc(-c3cccc(NCC4(C#N)CCOCC4)n3)c(Cl)cn2)CC1 (some centres unmarked)	Dual specificity tyrosine-phosphorylation-regulated kinase 1B (DYRK1B, Homo sapiens, UniProt Q9Y463)	enzyme activity, inhibitor, FRET	–	6.46
CCn1ncc2c1-c1cnc(N)c(c1)O[C@H](C)c1cc(F)ccc1-c1nn(C)nc1C2	Ephrin type-A receptor 1 (EPHA1, Homo sapiens, UniProt P21709)	enzyme activity, inhibitor, radiometric	–	6.55
CCOCc1nc(O)c(-c2nnc(Cc3ccc(Cl)cn3)o2)c(O)c1-c1c(OC)cccc1OC	Alpha-1D adrenergic receptor (ADRA1D, Homo sapiens, UniProt P25100)	ligand displacement, radioligand	–	< 4.52
CCCN(C)Cc1cc(-c2[nH]c3cccc(F)c3c(=O)c2C)ccc1Cc1ccc(OC(F)(F)F)cc1	DHODH	enzyme activity, inhibitor	–	< 5.00
O=C(O)C1=CC(=C(c2ccc(O)c(C(=O)O)c2)c2ccc(O)c(C(=O)O)c2)C=CC1=O	PFKM (Oryctolagus cuniculus, UniProt P00511)	enzyme activity, inhibitor	–	5.41
Cc1nc(Nc2ccc(C)c(Cl)c2)c2c(C)noc2n1	DHODH	enzyme activity, inhibitor, absorbance	–	< 4.30
CC(C)C[C@H](NC(=O)[C@H](Cc1ccccc1)N=[N+]=[N-])C(=O)N[C@@H](CC(C)(C)F)C(=O)N[C@H](/C=C/S(C)(=O)=O)Cc1ccc(CN)cc1	PSMB8	enzyme activity, inhibitor	lysate	5.63
Cc1nc(Nc2ccc(S(F)(F)(F)(F)F)cc2)c2c(C(F)(F)F)noc2n1	DHODH	enzyme activity, inhibitor, absorbance	–	< 4.00
CN1CCN(c2ccc(Nc3ncc4cc(C#N)c(=O)n(C5CCCC5)c4n3)cc2)CC1	Dual specificity tyrosine-phosphorylation-regulated kinase 1A (DYRK1A, Homo sapiens, UniProt Q13627)	enzyme activity, inhibitor	–	6.09
Nc1ncnc2c1ncn2[C@@H]1O[C@H](CSCCNC(=O)NCc2ccccc2)[C@@H](O)[C@H]1O	Protein arginine N-methyltransferase 7 (PRMT7, Homo sapiens, UniProt Q9NVM4)	enzyme activity, inhibitor, radiometric	–	> 5.62
Cc1ncc(C(=O)N[C@@H](CC(C)C)C(=O)N[C@@H](CC2CCCCC2)C(=O)N[C@H](/C=C/S(C)(=O)=O)Cc2ccc(CN)cc2)s1	PSMB8	enzyme activity, inhibitor	lysate	< 5.00

Compound	target	assay	conditions	pIC50
NC(=O)C1CCN(C(=O)c2ccc(NCc3cnc4nc(N)nc(N)c4n3)cc2)CC1	TYMS	enzyme activity, inhibitor	–	4.38
Cc1c(C(=O)NC(C)c2nc[nH]n2)[nH]c(Cl)c1C1(c2ccc(C(F)(F)F)nc2)CC1 (centres unmarked)	DHODH	enzyme activity, inhibitor	–	< 4.00
Cc1ncc(C(=O)N[C@@H](CC(C)C)C(=O)N[C@@H](CC2CCC(C)CC2)C(=O)N[C@H](/C=C/S(C)(=O)=O)Cc2ccc(CN)cc2)s1 (some centres unmarked)	PSMB8	enzyme activity, inhibitor	lysate	< 5.00
O=C1N[C@H]2n3c(cc(Br)c3Br)C(=O)N3CCC[C@]23N1 (racemic)	Proteasome subunit beta type-8, chymotrypsin-like site (PSMB8, Homo sapiens, UniProt P28062)	enzyme activity, inhibitor	–	5.17
CC(C)C[C@H](NC(=O)c1ccc(-c2ccccc2)nc1)C(=O)N[C@@H](CC(C)C)C(=O)N[C@H](/C=C/S(C)(=O)=O)Cc1ccc(CN)cc1	PSMB8	enzyme activity, inhibitor	lysate	< 5.00
CC(=O)N[C@@H](CC(=O)O)C(=O)N[C@@H](CCC(=O)O)C(=O)N[C@H](C(=O)N[C@H](C=O)CC(=O)O)C(C)C	Caspase-7 (CASP7, Homo sapiens, UniProt P55210)	enzyme activity, inhibitor	–	8.76
CC[C@@H]1[C@H](F)C(=O)N[C@@H]1COc1nccc2cc(C(N)=O)c(OC)cc12	Ephrin type-A receptor 7 (EPHA7, Homo sapiens, UniProt Q15375)	enzyme activity, inhibitor	–	< 5.30
Cc1nc(NC2CCc3cc(Cl)ccc3C2)c2c(C)noc2n1 (centres unmarked)	DHODH	enzyme activity, inhibitor, absorbance	–	< 4.00
COC1CCC(C[C@H](NC(=O)[C@H](CC(C)C)NC(=O)c2cnc(C)s2)C(=O)N[C@H](/C=C/S(C)(=O)=O)Cc2ccc(CN)cc2)CC1 (some centres unmarked)	PSMB8	enzyme activity, inhibitor	lysate	< 5.00
Oc1ccc(Cl)cc1Nc1nc(NCC2CCCO2)c2ccccc2n1 (centres unmarked)	Lysosomal acid glucosylceramidase (GBA1, Homo sapiens, UniProt P04062, R534H)	enzyme activity, inhibitor, fluorescence	pH 5.9	5.82
Cc1ncc(C(=O)N[C@@H](CC2CCC(C)CC2)C(=O)N[C@@H](CC(C)C)C(=O)N[C@H](/C=C/S(C)(=O)=O)Cc2ccc(CN)cc2)s1 (some centres unmarked)	PSMB8	enzyme activity, inhibitor	lysate	< 5.00
CC(C)=CCC[C@@H](C)c1ccc(C)c(O)c1	UDP-glucuronosyltransferase 1A1 (UGT1A1, Homo sapiens, UniProt P22309)	enzyme activity, inhibitor	90 min	4.95
CCOC(=O)C1CCN(C(=O)c2ccc(N(CC)Cc3cnc4nc(N)nc(N)c4n3)cc2)CC1	TYMS	enzyme activity, inhibitor	–	4.04
Cc1ncc(C(=O)N[C@@H](CC(C)C)C(=O)N[C@@H](CC2CCC3CCCCC3C2)C(=O)N[C@H](/C=C/S(C)(=O)=O)Cc2ccc(CN)cc2)s1 (some centres unmarked)	PSMB8	enzyme activity, inhibitor	lysate	5.49
Nc1nc(N)c2nc(CNc3ccc(C(=O)N4CCC(C(=O)O)CC4)cc3)cnc2n1	TYMS	enzyme activity, inhibitor	–	4.17
Cc1ccc(Nc2c(-c3ccc(S(C)(=O)=O)cc3)nc3cccc(C)n23)cc1	Prostaglandin G/H synthase 2 (PTGS2, Homo sapiens, UniProt P35354)	enzyme activity, inhibitor	–	6.92
